Measured values gathered from unrelated publications.
Protocols differ between the studies behind these lines.
Target: Mitogen-activated protein kinase 3 (MAPK3, Homo sapiens, UniProt P27361)

Compound	test	system	conditions	quantity	value
Cn1c2c(Cl)c(Cl)ccc2c2cc[nH]c(=O)c21	thermal stability, DSF	–	10 µM	ΔTm	-0.4 °C
N#CC(=C(N)Sc1ccc(N)cc1)c1ccccc1C(F)(F)F	cell-free assay	–	0.5 µM	remaining signal	116%
Cn1c2c(Cl)c(Cl)ccc2c2cn[nH]c(=O)c21	thermal stability, DSF	–	10 µM	ΔTm	0.1 °C
Nc1nc(NC2CCCCC2)sc1C(=O)c1ccccc1	enzyme activity, inhibitor	–	10 µM	remaining activity	20%
Cc1nc(N2CC[C@@H](O)C2)ncc1-c1cc(C(F)(F)F)cc2[nH]ncc12	binding, competition with immobilised ligand	–	1 µM	remaining binding	100%
CC1(C)NC(=O)c2[nH]c3c(Cl)c(Cl)ccc3c2C1C#N (stereo not shown)	thermal stability, DSF	–	10 µM	ΔTm	0.2 °C
Nc1ncnc2occ(-c3ccc(NC(=O)Nc4cc(C(F)(F)F)ccc4F)cc3)c12	cell-free assay, inhibitor	–	20 µM	remaining signal	100%
FC(F)(F)Oc1cccc(-c2cnc3ccc(-c4ccncc4)nn23)c1	enzyme activity, inhibitor, radiometric	–	1 µM	activity vs control	105%
FC(F)c1nc2ccccc2n1-c1nc(N2CCOCC2)nc(N2CCOCC2)n1	enzyme activity, inhibitor	–	10 µM	remaining activity	106%
Cc1cc(NC(=O)c2cccc(S(F)(F)(F)(F)F)c2)cc(-n2ccn3nc(-c4cccnc4)cc23)c1	cell-free assay, competition with immobilised ligand	–	1 µM	remaining binding	86.8%
CNC(=O)c1cc(Oc2ccc(NC(=O)Nc3ccc(Cl)c(C(F)(F)F)c3)cc2)ccn1	cell-free assay	–	0.5 µM	remaining signal	105%
CCCS(=O)(=O)Nc1ccc(F)c(C(=O)c2c[nH]c3ncc(-c4ccc(Cl)cc4)cc23)c1F	enzyme activity, inhibitor	–	1 µM	inhibition	< 20%
CCN1CCN(Cc2ccc(NC(=O)c3ccc(C)c(/C=C/c4cnc5[nH]ccc5c4OC)c3)cc2C(F)(F)F)CC1	target engagement in cells, inhibitor, chemoproteomics	A-375	0.5 µM	inhibition	-18.7%
Nc1cnc(N2CCc3cc(S(=O)(=O)Nc4c(F)cc(Cl)cc4F)cc(N4CCCC4=O)c32)nc1	cell-free assay, competition with immobilised ligand	–	1 µM	remaining binding	91%
COc1cc(Nc2cnc(C#N)c(O[C@H](C)CN(C)C)n2)ncc1-c1cnn(C)c1	enzyme activity, inhibitor, radiometric	–	1 µM	remaining activity	96%
CCN1CCN(Cc2ccc(NC(=O)c3ccc(C)c(Oc4ccnc5[nH]ccc45)c3)cc2C(F)(F)F)CC1	target engagement in cells, inhibitor, chemoproteomics	A-375	5 µM	inhibition	-51.2%
CC(C)(C)c1nc(-c2cccc(NS(=O)(=O)c3c(F)cccc3F)c2F)c(-c2ccnc(N)n2)s1	enzyme activity, inhibitor, radiometric	–	1 µM	remaining activity	92%

Compound	test	system	conditions	quantity	value
Cc1nc(Cc2cccc(C(F)(F)F)c2)sc1-c1ccc(C(N)=O)nc1	cell-free assay, competition with immobilised ligand	–	1 µM	remaining binding	96%
Cn1c2c(c3ccc(Cl)c(Cl)c31)C(C#N)C1(CCOCC1)NC2=O (stereo not shown)	thermal stability, DSF	–	10 µM	ΔTm	0.1 °C
CNc1cccc2cc(C(=O)Nc3ccc(C(=O)O)cc3)c(=O)[nH]c12	enzyme activity, inhibitor	–	10 µM	inhibition	1.9%
COc1cc(/C=C/C(=O)CC(=O)/C=C/c2ccc(O)c(OC)c2)ccc1O	enzyme activity, inhibitor	–	1 µM	activity vs control	94%
Nc1nc(Nc2ccccc2)sc1C(=O)c1c(F)cccc1F	enzyme activity, inhibitor	–	10 µM	remaining activity	72%
Cn1c2c(c3ccc(Cl)c(Cl)c31)C(C#N)C1(CCCC1)NC2=O (stereo not shown)	thermal stability, DSF	–	10 µM	ΔTm	-0.2 °C
O=C1Nc2ccc(Cl)cc2C1=Cc1cc(Cl)c(O)c(Cl)c1	cell-free assay	–	0.5 µM	remaining signal	88.2%
CN1CCC2(CC1)NC(=O)c1c(c3ccc(Cl)c(Cl)c3n1C)C2C#N (racemic)	thermal stability, DSF	–	10 µM	ΔTm	0.3 °C
O=C(Nc1cnn(-c2csc(C(=O)NC3COC3)c2)c1)Nc1ccccc1Cl	enzyme activity, inhibitor	–	5 µM	remaining activity	92.8%
Cc1c[nH]c2nccc(Oc3c(F)cc(Nc4cc(Cl)nc(N)n4)cc3F)c12	cell-free assay, competition with immobilised ligand	–	0.1 µM	remaining binding	90%
O=C1NC(=O)c2cc(Nc3ccc(F)cc3)c(Nc3ccc(F)cc3)cc21	cell-free assay	–	0.5 µM	remaining signal	86.1%
C[C@H](c1ccc(F)cc1)N(Cc1cccc(C(=O)O)c1)C(=O)c1cnc2ccccc2c1	cell-free assay, competition with immobilised ligand	–	1 µM	remaining binding	100%
Cc1ccc(C(=O)Nc2ccc(CN3CCN(C)CC3)c(C(F)(F)F)c2)cc1C#Cc1cnc2cccnn12	enzyme activity, inhibitor	–	23.5 nM	remaining activity	100%
O=C(NC[C@@H]1[C@H]2CN(C(=O)OCc3cc(C(F)(F)F)cc(C(F)(F)F)c3)C[C@@H]12)c1ccc2[nH]nnc2c1	cell-free assay, competition with immobilised ligand	–	1 µM	remaining binding	100%
COc1cc2ncnc(Nc3ccc(Oc4ccccc4)cc3C)c2cc1OC	enzyme activity, inhibitor	–	1 µM	inhibition	5%
O=C1C(Cl)=C(N2C(=O)CCC2=O)C(=O)c2ccccc21	enzyme activity, inhibitor	–	0.5 µM	remaining activity	99.3%
CN(c1ccnc(CNc2nc(Nc3ccc4c(c3)CC(=O)N4)ncc2C(F)(F)F)n1)S(C)(=O)=O	cell-free assay, competition with immobilised ligand	–	1 µM	remaining binding	96%
